For data set [1], the system named is primary human hepatocytes. In words: Toxicity against primary human hepatocytes. The class given is cell-based. To be noted: maximum concentration 100 μM, 72 h incubation.
The target of a further data set is KPC-2 (Klebsiella pneumoniae, UniProt Q9F663). The data set is described as follows: β-Lactamase hydrolysis, KPC-2. To be noted: KPC-2, 200 nM enzyme, 100 μM 1. The class given is biochemical.
A further data set has as its target OXA-23 (Acinetobacter baumannii, UniProt Q9L4P2). The data set is described as follows: β-Lactamase hydrolysis, OXA-23. Type of data set: biochemical. The following applies: OXA-23, 200 nM enzyme, 100 μM 1.
The next data set has as its system Caco-2. In words: Caco-2 permeability. The class given is in vitro ADME. In general terms: Caco-2 monolayers are a common model of the intestinal barrier.
The target of another data set is OXA-24 (Acinetobacter baumannii, UniProt Q8RLA6). In words: β-Lactamase hydrolysis, OXA-24. Type of data set: biochemical. The following applies: OXA-24, 200 nM enzyme, 100 μM 1.
For data set [2], the system named is seven other tested ion channels. The data set is described as follows: Other ion channels. Type of data set: binding. To be noted: 30 μM.
In another data set the target is PDC-3 (Pseudomonas aeruginosa, UniProt P24735, T105A). The data set is described as follows: β-Lactamase hydrolysis, PDC-3. Type of data set: biochemical, P. aeruginosa.
The subject of another data set is eight CYP enzymes. In words: CYP inhibition. Type of data set: in vitro ADME. To be noted: 30 μM.
The nature of data set [3]: Plasma PK after IV administration in mice. The class given is in vivo. The following applies: CD-1, mouse, 50 mg/kg. In a few lines: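 CD-1 mice in groups of 24 received 50 mg/kg IV with parallel sampling. Blood was taken by cardiac puncture under isoflurane into lithium heparin or K2EDTA tubes and kept on ice. Tubes were spun at 2500 × g for 15 min at 4 °C within 1 h, and plasma was stored at −70 °C. Samples were acetonitrile-precipitated and run by HPLC-MS/MS against a spiked-plasma calibration curve with internal standard. Parameters were derived by noncompartmental analysis.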

For another data set, the target named is hERG (Homo sapiens, UniProt Q12809). In words: hERG binding. The following applies: 30 μM. For orientation: hERG is a cardiac potassium channel; its block is linked to QT prolongation.
Sequence of hERG (Q12809 whole entry): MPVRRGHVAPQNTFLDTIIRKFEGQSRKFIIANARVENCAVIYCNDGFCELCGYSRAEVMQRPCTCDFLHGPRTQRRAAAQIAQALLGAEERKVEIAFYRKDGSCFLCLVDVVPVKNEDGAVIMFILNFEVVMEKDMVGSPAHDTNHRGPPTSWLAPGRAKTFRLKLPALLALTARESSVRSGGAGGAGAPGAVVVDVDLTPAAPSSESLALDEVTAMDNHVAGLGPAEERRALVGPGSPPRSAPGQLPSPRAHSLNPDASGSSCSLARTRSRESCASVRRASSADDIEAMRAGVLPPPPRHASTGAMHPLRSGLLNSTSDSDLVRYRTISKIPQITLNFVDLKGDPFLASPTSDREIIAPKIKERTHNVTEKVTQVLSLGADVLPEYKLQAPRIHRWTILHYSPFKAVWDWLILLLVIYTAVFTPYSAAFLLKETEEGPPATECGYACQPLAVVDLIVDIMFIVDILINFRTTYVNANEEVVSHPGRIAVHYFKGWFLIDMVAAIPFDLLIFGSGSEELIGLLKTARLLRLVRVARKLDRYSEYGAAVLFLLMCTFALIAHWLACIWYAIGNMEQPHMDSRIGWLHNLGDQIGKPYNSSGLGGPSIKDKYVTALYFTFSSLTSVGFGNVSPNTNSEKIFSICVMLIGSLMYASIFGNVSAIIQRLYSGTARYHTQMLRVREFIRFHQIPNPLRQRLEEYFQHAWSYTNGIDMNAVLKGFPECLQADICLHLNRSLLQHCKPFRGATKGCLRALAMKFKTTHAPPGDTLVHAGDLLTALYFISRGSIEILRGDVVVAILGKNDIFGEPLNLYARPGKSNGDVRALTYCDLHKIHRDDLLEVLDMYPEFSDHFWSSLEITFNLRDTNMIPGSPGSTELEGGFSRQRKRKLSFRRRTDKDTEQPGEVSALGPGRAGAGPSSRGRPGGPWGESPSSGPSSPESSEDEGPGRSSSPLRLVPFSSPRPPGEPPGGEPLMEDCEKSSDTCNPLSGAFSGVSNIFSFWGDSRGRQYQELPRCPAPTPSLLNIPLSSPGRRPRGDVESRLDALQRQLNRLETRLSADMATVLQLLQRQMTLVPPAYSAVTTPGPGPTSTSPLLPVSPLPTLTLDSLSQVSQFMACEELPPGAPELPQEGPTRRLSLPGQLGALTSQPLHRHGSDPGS
The next data set relates to PER-2. In words: β-Lactamase hydrolysis, PER-2. The class given is biochemical. To be noted: PER-2, 200 nM enzyme, 100 μM 1.
In a further data set the test system is Gram-negative isolates. In words: Abbreviated MIC panel of Gram-negative isolates. Type of data set: cell-based. The procedure, abridged: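 Broth microdilution MIC using iron-depleted cation-adjusted Mueller–Hinton broth, except where noted otherwise. The inoculum was lowered to 6 × 10^4 CFU/mL.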
For data set [4], the system named is K. pneumoniae (100 clinical isolates). To be noted: comparator MICs from the original studies; cited from earlier work.
Data set [5] relates to P. aeruginosa (197 clinical isolates). To be noted: comparator MICs from the original studies; cited from earlier work.
For data set [6] the following is noted: IV bags, in 24 h after reconstitution; known, ref not given; cited from earlier work.

As usually defined, the clearance is the rate of elimination divided by the concentration. Low readings indicate a low capacity for elimination, high ones a high capacity for elimination. One may read the MIC as the least concentration at which growth counts as inhibited. High values mean a need for much substance, low ones inhibition by little substance. By MIC50 is commonly meant the lowest concentration that inhibits either 50% of growth or 50% of the strains tested, depending on the study. For orientation: MIC90 means an inhibitory concentration at the 90% level, which refers to growth in some studies and to a panel of isolates in others.

Regarding `CC(C)(O/N=C(\C(=O)N[C@H]1CN2CC(C(=O)NCCN3C(=O)c4cc(O)c(O)cc4C3=O)=C(C(=O)O)N2C1=O)c1csc(N)n1)C(=O)O` [Compound 1, (S,Z)-6-(2-(2-Aminothiazol-4-yl)-2-(((2-carboxypropan-2-yl)oxy)imino)acetamido)-2-((2-(5,6-dihydroxy-1,3-dioxoisoindolin-2-yl)ethyl)carbamoyl)-5-oxo-6,7-dihydro-1H,5H-pyrazolo[1,2-a]pyrazole-3-carboxylic Acid], the toxicity result in data set [1] is reported as “not found”. Also, the “hydrolysis by β-lactamase” value on KPC-2, at OXA-23, on OXA-24, at PDC-3 and with PER-2 was “hydrolysis was not detected” each time. The Caco-2 permeability result in the data set with Caco-2 is reported as “poor”. Also, in [2], the ion channel binding entry is recorded as “does not bind”. For the same compound, the CYP inhibition entry with eight CYP enzymes is reported as “does not inhibit”. Also, in data set [3], the clearance at 2 h is 0.84 L/h/kg. The compound further returned a concentration at 2 h in [3] above 1 µg/mL. At hERG, the hERG binding result is “does not bind”.
For `CC(C)(O/N=C(\C(=O)N[C@H]1CN2CC(C(=O)NCCc3ccccc3)=C(C(=O)O)N2C1=O)c1csc(N)n1)C(=O)O` [Compound 2, (S,Z)-6-(2-(2-Aminothiazol-4-yl)-2-(((2-carboxypropan-2-yl)oxy)imino)acetamido)-5-oxo-2-(phenethylcarbamoyl)-6,7-dihydro-1H,5H-pyrazolo[1,2-a]pyrazole-3-carboxylic Acid], the MIC against Gram-negative isolates was above 64 mg/L.
Consider `CC(C)(O/N=C(\C(=O)N[C@@H]1C(=O)N2C(C(=O)[O-])=C(C[n+]3ccccc3)CS[C@H]12)c1csc(N)n1)C(=O)O` [ceftazidime (4), ceftazidime], for which, in data set [4], the MIC50 is above 64 mg/L and the MIC90 was above 64 mg/L. Also, the MIC90 in data set [5] was above 16 mg/L.
Take `C[C@@H](O)[C@H]1C(=O)N2C(C(=O)O)=C(S[C@@H]3CN[C@H](C(=O)N(C)C)C3)[C@H](C)[C@H]12` [meropenem (6), meropenem]: the degradation after reconstitution in data set [6] is above 30%. The MIC90 was above 64 mg/L in [4] and above 8 mg/L in data set [5].

(Values after PMC7590959 (Journal of medicinal chemistry, 2020).)
